Results from ChEMBL document CHEMBL4346672, “Antimicrobial and KPC/AmpC inhibitory activity of functionalized benzosiloxaboroles” (Eur J Med Chem, 2019).
Values after ≈ are worked out from the molar mass of the structure shown. Active and inactive are the calls of the source. The rule behind the calls is not given here.

Experiments:
[1] = test system: Enterococcus faecalis; assay: Bactericidal activity against Enterococcus faecalis ATCC 29212 measured after 18 hrs by CLSI broth dilution method; assay type: functional; details: ATCC 29212, 18 h
Outline: (§1)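 Strains stored at -80 °C and subcultured twice on tryptic soy agar before testing. Compounds dissolved in DMSO. […] MBC then determined per CLSI recommendations.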

[2] = test system: Pichia kudriavzevii; assay: Antifungal activity against Candida krusei ATCC 6258 assessed as diameter of zone inhibition incubated for 24 hrs by CLSI disc diffusion method; assay type: functional
Outline: (§2)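 Yeast disc diffusion on Mueller-Hinton agar supplemented with 2% glucose and 0.5 mg/L methylene blue. Compounds in DMSO. Yeasts subcultured on Sabouraud dextrose agar before testing. Zones read after 35 °C, 24 h.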

[3] = Cytotoxicity against human MRC5 cells assessed as cell viability at 8 ug/ml incubated for 72 hrs by MTT assay; assay type: cell-based; details: read-out: Activity
Outline: (§3)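 MRC-5 pd30 human fibroblasts grown in MEM with 10% FBS, 2 mM L-glutamine, penicillin/streptomycin and 1% non-essential amino acids at 37 °C, 5% CO2. Exponentially growing cells trypsinized and seeded at 8×10^3 cells/well, then dosed 18 h later with 2-fold dilutions (0.5% DMSO final) for 72 h. MTT (1 mg/ml final) added for 1 h at 37 °C, formazan dissolved in DMSO, OD read at 570 nm. Four replicates, expressed as % viable versus control.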

[4] = test system: Saccharomyces cerevisiae; assay: Antifungal activity against Saccharomyces cerevisiae ATCC 9763 diameter of zone inhibition incubated for 24 hrs by CLSI disc diffusion method; assay type: functional
Outline: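 Disc-diffusion run on Mueller-Hinton II agar with 2% glucose and 0.5 mg/L methylene blue, using compounds in DMSO. Yeast was precultured on Sabouraud dextrose agar (24–48 h, 30 °C). Zones read after 24 h at 35 °C.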

[5] = test system: Escherichia coli; assay: Antibacterial activity against Escherichia coli ATCC 25922 measured after 18 hrs by CLSI broth dilution method; assay type: functional; details: ATCC 25922, 18 h
Outline: (§4)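 Broth MIC in Mueller-Hinton II broth following CLSI, compounds dissolved in DMSO. Strains subcultured twice on tryptic soy agar before testing. Growth read after 35 °C, 18 h.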

[6] = test system: Burkholderia cepacia; assay: Antibacterial activity against Burkholderia cepacia ATCC 25416 measured after 18 hrs by CLSI broth dilution method; assay type: functional; details: ATCC 25416, 18 h; outline: as §4
[7] = test system: Escherichia coli; assay: Inhibition of beta lactamase CMY-2 in Escherichia coli 77 assessed as potentiation of ceftazidime-induced antibacterial activity by measuring ceftazidime MIC at 16 mg/L incubated for 18 hrs by broth dilution method (reference value: […] mg/L)
[8] = test system: Enterobacter cloacae; assay: Antibacterial activity against Enterobacter cloacae DSM 6234 measured after 18 hrs by CLSI broth dilution method; assay type: functional; details: DSM 6234, 18 h; outline: as §4
[9] = test system: Stenotrophomonas maltophilia; assay: Antibacterial activity against Stenotrophomonas maltophilia ATCC 13637 assessed as diameter of zone inhibition measured after 18 hrs by CLSI disc diffusion method; assay type: functional
Outline: (§5)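 Disc diffusion on Mueller-Hinton II agar. Compounds dissolved in DMSO. Strains stored at -80 °C and subcultured twice on tryptic soy agar before testing. Inhibition zones read after 35 °C, 18 h.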

[10] = test system: Enterococcus faecalis; assay: Antibacterial activity against Enterococcus faecalis ATCC 29212 assessed as diameter of zone inhibition measured after 18 hrs by CLSI disc diffusion method; assay type: functional; outline: as §5
[11] = Cytotoxicity against human MRC5 cells assessed as cell viability at 1 ug/ml incubated for 72 hrs by MTT assay; assay type: cell-based; details: read-out: Activity; outline: as §3
[12] = test system: Staphylococcus epidermidis; assay: Antibacterial activity against Staphylococcus epidermidis ATCC 12228 measured after 18 hrs by CLSI broth dilution method; assay type: functional; details: ATCC 12228, 18 h; outline: as §4
[13] = test system: Enterobacter cloacae; assay: Antibacterial activity against Enterobacter cloacae DSM 6234 assessed as fold reduction of MIC in presence of efflux pump inhibitor PAbetaN incubated for 18 hrs by broth microdilution method; assay type: functional
Outline: (§6)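 MICs determined with and without PAβN at 50 mg/L in Mueller-Hinton broth containing 1 mM MgSO₄. 2-fold serial dilutions per CLSI. Fold change taken from the paired MICs after 35 °C, 18 h.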

[14] = test system: Staphylococcus aureus; assay: Bactericidal activity against Staphylococcus aureus ATCC 6538P measured after 18 hrs by CLSI broth dilution method; assay type: functional; outline: as §1
[15] = test system: Serratia marcescens; assay: Antibacterial activity against Serratia marcescens ATCC 13880 assessed as fold reduction of MIC in presence of efflux pump inhibitor PAbetaN incubated for 18 hrs by broth microdilution method; assay type: functional; outline: as §6
[16] = Cytotoxicity against human MRC5 cells assessed as cell viability at 16 ug/ml incubated for 72 hrs by MTT assay; assay type: cell-based; details: read-out: Activity; outline: as §3
[17] = test system: Klebsiella pneumoniae; details: ATCC 13883
[18] = test system: Candida tropicalis; assay: Antifungal activity against Candida tropicalis IBA 171 assessed as diameter of zone inhibition incubated for 24 hrs by CLSI disc diffusion method; assay type: functional; outline: as §2
[19] = test system: Acinetobacter baumannii; assay: Antibacterial activity against Acinetobacter baumannii ATCC 19606 assessed as fold reduction of MIC in presence of efflux pump inhibitor PAbetaN incubated for 18 hrs by broth microdilution method; assay type: functional; outline: as §6
[20] = Cytotoxicity against human MRC5 cells assessed as cell viability at 32 ug/ml incubated for 72 hrs by MTT assay; assay type: cell-based; details: read-out: Activity; outline: as §3
[21] = test system: Klebsiella pneumoniae; assay: Inhibition of beta lactamase KPC-3 in Klebsiella pneumoniae 83 assessed as potentiation of ceftazidime-induced antibacterial activity by measuring ceftazidime MIC at 16 mg/L incubated for 18 hrs by broth dilution method (reference value: >[…] mg/L)
[22] = test system: Serratia marcescens; assay: Antibacterial activity against Serratia marcescens ATCC 13880 measured after 18 hrs by CLSI broth dilution method; assay type: functional; details: ATCC 13880, 18 h; outline: as §4
[23] = test system: Pseudomonas aeruginosa; assay: Antibacterial activity against Pseudomonas aeruginosa ATCC 27853 assessed as fold reduction of MIC in presence of efflux pump inhibitor PAbetaN incubated for 18 hrs microdilution method; assay type: functional; outline: as §6
[24] = test system: Enterobacter cloacae; assay: Antibacterial activity against Enterobacter cloacae DSM 6234 assessed as diameter of zone inhibition measured after 18 hrs by CLSI disc diffusion method; assay type: functional; outline: as §5
[25] = test system: Staphylococcus aureus; assay: Antibacterial activity against Staphylococcus aureus ATCC 6538P assessed as diameter of zone inhibition measured after 18 hrs by CLSI disc diffusion method; assay type: functional; outline: as §5
[26] = test system: Klebsiella pneumoniae 700603; assay: Inhibition of extended-spectrum beta lactamase in Klebsiella pneumoniae ATCC 700603 assessed as potentiation of ceftazidime-induced antibacterial activity by measuring diameter of zone inhibition at 0.3 mg incubated for 18 hrs in presence of 10 ug ceftazidime by CLSI disc diffusion method (Rvb=13 mm)
Outline: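 EUCAST ESBL combination disc test on Mueller-Hinton agar. Zones were compared between a ceftazidime or cefotaxime disc alone and the same disc plus agent at 0.3 mg per disc. Clavulanic acid discs at 0.01 mg per disc served as reference. Plates were incubated at 35 °C for 18 h. A difference of at least 5 mm was counted as inhibition.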

[27] = biological target: Class A carbapenemase KPC-2 (Escherichia coli) (UniProt A8DS27); assay: Inhibition of beta lactamase KPC-2 in Escherichia coli 76 assessed as potentiation of ceftazidime-induced antibacterial activity by measuring ceftazidime MIC at 16 mg/L incubated for 18 hrs by broth dilution method (reference value: >[…] mg/L)
[28] = test system: Staphylococcus epidermidis; assay: Bactericidal activity against Staphylococcus epidermidis ATCC 12228 measured after 18 hrs by CLSI broth dilution method; assay type: functional; details: ATCC 12228, 18 h; outline: as §1

C[Si]1(C)OB(O)c2ccc(B(O)O)cc21
MBC [1]: 400 µg/mL (≈ 1800 µM)
diameter of the inhibition zone (DIZ) [2]: inactive
viability at 72 h, 8 ug/ml [3]: 126%
diameter of the inhibition zone (DIZ) [4]: inactive
MIC [5]: > 400 µg/mL
MIC [6]: > 400 µg/mL
MIC [7]: 8 µg/mL
MIC [8]: > 400 µg/mL
diameter of the inhibition zone (DIZ) [9]: 12 mm
diameter of the inhibition zone (DIZ) [10]: inactive
viability at 72 h, 1 ug/ml [11]: 117%
MIC [12]: 50 µg/mL (≈ 225 µM)
fold change (FC) [13]: 16
MBC [14]: 200 µg/mL (≈ 901 µM)
fold change (FC) [15]: 2
viability at 72 h, 16 ug/ml [16]: 120%
DIZ [17]: inactive
diameter of the inhibition zone (DIZ) [18]: inactive
fold change (FC) [19]: 2
viability at 72 h, 32 ug/ml [20]: 102%
MIC [21]: 64 µg/mL
MIC [22]: > 400 µg/mL
fold change (FC) [23]: 2
diameter of the inhibition zone (DIZ) [24]: inactive
diameter of the inhibition zone (DIZ) [25]: 14 mm
inhibition zone (IZ) [26]: 13 mm
MIC [27]: > 64 µg/mL
MBC [28]: 100 µg/mL (≈ 451 µM)
